From ChEMBL document CHEMBL5113395, “Azetidin-2-one-based small molecules as dual hHDAC6/HDAC8 inhibitors: Investigation of their mechanism of action and impact of dual inhibition profile on cell viability” (Eur J Med Chem, 2022)
The source made the active and inactive calls. The calls are words filed in the database; no cut-off is given here.

Experiments:
Histone deacetylase 8 = molecular target: T1, Histone deacetylase 8 (Homo sapiens, UniProt Q9BY41); experiment: Inhibition of recombinant human HDAC8 using FLUOR DE LYS as substrate preincubated for 15 mins followed by substrate addition measured after 1 hrs by fluorescence plate reader analysis
T1 sequence (Q9BY41 whole entry): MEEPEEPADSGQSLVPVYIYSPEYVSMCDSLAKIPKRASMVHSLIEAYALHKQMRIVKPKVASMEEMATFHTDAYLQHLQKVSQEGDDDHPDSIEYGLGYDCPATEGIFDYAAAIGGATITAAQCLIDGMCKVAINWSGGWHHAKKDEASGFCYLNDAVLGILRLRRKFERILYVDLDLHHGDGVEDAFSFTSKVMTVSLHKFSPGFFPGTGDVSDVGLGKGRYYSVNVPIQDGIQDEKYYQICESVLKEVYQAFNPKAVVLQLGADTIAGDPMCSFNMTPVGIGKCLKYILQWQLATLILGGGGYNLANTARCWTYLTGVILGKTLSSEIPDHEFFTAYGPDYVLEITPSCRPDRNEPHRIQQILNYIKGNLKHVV
How it was run: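 Kit recombinant human HDAC8 (0.45 U/reaction) was preincubated 15 min with compound (0.5% DMSO; DMSO-only control). Fluor de Lys substrate was then added at 50 µM final and the reaction ran 1 h at 30 °C. It was quenched with 2 µM TSA in Developer II for a further 1 h at 30 °C, and fluorescence read at ex 370/em 450 nm. IC50 came from nonlinear dose–response fitting.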

[1] = molecular target: T2, Protein deacetylase HDAC6 (Homo sapiens, UniProt Q9UBN7); experiment: Inhibition of recombinant human full length N-terminal GST-tagged HDAC6 expressed in Sf9 cells using ZMAL (Z-(Ac)Lys-AMC as substrate measured after 90 mins by fluorescence plate reader analysis
T2 sequence (Q9UBN7 whole entry): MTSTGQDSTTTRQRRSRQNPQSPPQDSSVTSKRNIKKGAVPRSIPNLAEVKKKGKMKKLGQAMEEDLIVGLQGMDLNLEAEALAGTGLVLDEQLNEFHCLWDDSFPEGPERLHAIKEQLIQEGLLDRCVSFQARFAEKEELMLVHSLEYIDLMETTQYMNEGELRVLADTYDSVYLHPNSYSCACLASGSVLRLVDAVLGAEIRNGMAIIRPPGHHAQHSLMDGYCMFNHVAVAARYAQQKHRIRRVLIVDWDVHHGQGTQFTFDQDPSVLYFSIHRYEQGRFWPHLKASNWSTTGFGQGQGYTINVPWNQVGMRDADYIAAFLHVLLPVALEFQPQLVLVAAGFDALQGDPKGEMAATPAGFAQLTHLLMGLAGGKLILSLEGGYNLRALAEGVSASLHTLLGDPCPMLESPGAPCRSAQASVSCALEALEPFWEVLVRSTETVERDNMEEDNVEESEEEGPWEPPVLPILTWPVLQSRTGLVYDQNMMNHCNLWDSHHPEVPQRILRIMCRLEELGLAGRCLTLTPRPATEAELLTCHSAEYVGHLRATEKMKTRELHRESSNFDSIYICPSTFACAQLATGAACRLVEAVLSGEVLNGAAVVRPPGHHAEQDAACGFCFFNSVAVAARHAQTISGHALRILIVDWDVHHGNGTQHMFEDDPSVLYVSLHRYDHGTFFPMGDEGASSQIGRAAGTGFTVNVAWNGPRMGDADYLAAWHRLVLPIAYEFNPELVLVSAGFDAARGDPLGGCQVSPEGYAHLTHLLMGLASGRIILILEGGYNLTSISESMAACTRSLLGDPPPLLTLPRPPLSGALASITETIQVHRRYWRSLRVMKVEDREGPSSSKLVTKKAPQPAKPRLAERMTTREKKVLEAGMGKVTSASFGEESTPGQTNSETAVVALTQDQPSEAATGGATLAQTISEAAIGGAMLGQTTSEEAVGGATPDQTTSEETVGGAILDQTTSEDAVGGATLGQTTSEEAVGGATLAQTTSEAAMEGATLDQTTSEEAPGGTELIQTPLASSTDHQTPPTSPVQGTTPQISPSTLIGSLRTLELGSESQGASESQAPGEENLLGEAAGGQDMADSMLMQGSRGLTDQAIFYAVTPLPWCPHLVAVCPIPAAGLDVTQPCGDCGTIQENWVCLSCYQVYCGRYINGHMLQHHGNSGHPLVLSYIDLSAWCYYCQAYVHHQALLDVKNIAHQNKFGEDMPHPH

[2] = molecular target: T3, Histone deacetylase 8 (Homo sapiens) (UniProt Q9BY41); experiment: Inhibition of HDAC8 in human HCT-116 cells assessed as increase in acetylation level of SMC3 at 10 uM measured after 24 hrs by Western blot analysis; type: cell-based
T3 sequence (whole entry): T1 sequence (Q9BY41 whole entry)
How it was run: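 HCT116 or U937 cells were treated at 10 µM for 24–48 h and lysed in NP40 buffer with protease/phosphatase inhibitors. 50 µg protein was resolved by SDS-PAGE and probed with anti-acetyl-SMC3 (Lys105/106, 1:1000), normalized to GAPDH (1:3000). PCI served as positive control, and band intensities were semi-quantified by densitometry.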

U-937 = experiment: Antiproliferation activity against human U-937 cells assessed as reduction in cell viability at 5 to 50 uM measured after 48 hrs by CCK-8 assay; type: functional, cell-based; conditions: dose 5-50 µM
How it was run: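 U937 cells were exposed in triplicate to 1, 5, 10 and 50 µM for 24 and 48 h. CCK-8 (WST-8) reagent was then added, with 3 h further incubation at 37 °C, and absorbance was read at 450 nm to give viability.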

Histone deacetylase 1 = Histone deacetylase 1 (Homo sapiens, UniProt Q13547); experiment: Inhibition of recombinant human full length C-terminal FLAG/His-tagged HDAC1 expressed in Sf9 insect cells using ZMAL (Z-(Ac)Lys-AMC as substrate measured after 90 mins by fluorescence plate reader analysis
Danio rerio = experiment: In vivo inhibition of HDAC6 in zebrafish AB embryos assessed as increase in acetylation level of alpha-tubulin at 25 to 75 uM measured after 24 hrs by Western blot analysis; conditions: dose 25-75 µM
[3] = Octanol-water partition coefficient, log P of the compound by HPLC analysis; type: physicochemical
How it was run: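 Stock of 0.005 M in MeOH, diluted serially in MeOH to build a calibration curve. Compound partitioned between water and n-octanol. LogP taken from the n-octanol/water phase ratio against the calibration curve, quantified by the RP-18 HPLC method at 254 nm.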

[4] = Chemical stability of compound in PBS at pH 7.4 incubated for 24 hrs at 40 degreeC by HPLC/UV/DAD analysis; type: physicochemical; conditions: read-out: Stability
[5] = Metabolic stability in mouse liver microsome assessed as apparent decay constant at 5 uM in presence of NADPH incubated up to 60 mins by HPLC analysis; type: ADME; conditions: liver microsomes
How it was run: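 Compound in MeCN was incubated at 5 µM and 37 °C in 100 mM phosphate buffer pH 7.4 with 0.5 mg/mL human or mouse liver microsomal protein. Reactions were started with an NADPH-regenerating system (2 mM NADPH, glucose-6-phosphate, G6PDH, MgCl2) and stopped with MeCN over 0–60 min. Remaining compound was measured by HPLC-UV at 254 nm, in triplicate, with first-order decay fitting.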

Histone deacetylase 1, sequence (Q13547 whole entry): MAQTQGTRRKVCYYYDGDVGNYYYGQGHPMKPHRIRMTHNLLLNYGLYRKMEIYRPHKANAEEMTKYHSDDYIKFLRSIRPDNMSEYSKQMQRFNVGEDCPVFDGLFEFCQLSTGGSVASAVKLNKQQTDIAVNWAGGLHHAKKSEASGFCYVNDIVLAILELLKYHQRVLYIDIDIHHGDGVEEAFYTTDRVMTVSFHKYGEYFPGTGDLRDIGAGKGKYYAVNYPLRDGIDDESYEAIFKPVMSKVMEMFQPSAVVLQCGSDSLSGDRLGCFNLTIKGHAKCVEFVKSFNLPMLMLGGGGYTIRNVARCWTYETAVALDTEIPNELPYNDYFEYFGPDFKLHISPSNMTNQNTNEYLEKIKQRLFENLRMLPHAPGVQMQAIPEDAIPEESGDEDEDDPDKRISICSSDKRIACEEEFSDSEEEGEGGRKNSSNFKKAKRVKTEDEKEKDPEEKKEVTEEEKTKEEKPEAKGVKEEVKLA

Compound | IC50 (Histone deacetylase 8) | IC50 [1] | inhibition [2] | Activity (U-937) | IC50 (Histone deacetylase 1) | Activity (Danio rerio) | logP [3] | remaining at 24 h [4] | k el at 1 h, 5 µM [5]
O=C(NO)c1ccc(CC(=O)N2CCC(N3CC(c4ccccc4)(c4ccccc4)C3=O)CC2)cc1 | 113 nM | 91 nM | Active | Active | 9700 nM |  |  |  | 
O=C(NO)c1ccc(CNC(=O)N2CCC(N3C(=O)[C@H](c4ccccc4)[C@H]3c3ccccc3)CC2)cc1 (racemic) | 42 nM | 21 nM | Active | Active | 4200 nM | Active | 2.75 | 100% | 0.000182 s⁻¹
O=C(NO)c1ccc(CNC(=O)N2CCC(N3CC(c4ccccc4)(c4ccccc4)C3=O)CC2)cc1 | 99 nM | 3.4 nM | Active | Active | 4300 nM | Active | 2.78 | 94% | 0.000173 s⁻¹
